Common to all, as to format: in vivo, Swiss albino mice
The test system of one series is NO levels. Nature of the series: NO. The note with it: hippocampus tissue homogenate. The method, boiled down: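 Hippocampus came from mice dosed intranasally for 6 days and challenged with scopolamine (n = 5). Tissue was homogenised in KCl buffer pH 8.0 with protease and phosphatase inhibitors, then spun at 10,000 g for 25 min at 4 °C. The 10% homogenate was mixed with ammonium chloride and Griess reagent, held 37 °C for 90 min, read at 540 nm. Sodium nitrite standards […]; nitrite in μM/mL; one-way ANOVA with Newman–Keuls.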

A short description of series [1]: Organ distribution and brain pharmacokinetic study. The settings on record: brain.
In series [2] the test system is spatial memory of scopolamine-treated AD mice. Nature of the series: Morris water-maze test in scopolamine-treated mice. The note with it: for spatial memory (probe test, fifth day): after platform removal, vs scopolamine group; for number of entries in the arm: intranasal 0.5 mg/kg bw; for time to find the hidden acrylic platform: intranasal 0.5 mg/kg bw (EGCG-AA-TRANS 0.25 mg/kg bw each). The method, boiled down:
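Mice (30 ± 5 g; n = 5/group) were dosed intranasally for 6 days with free or transferosome-loaded test compound at 0.5 mg/kg bw, or 0.25 mg/kg bw of each in the combination. On day 7, scopolamine 0.5 mg/kg bw was given 30 min before trials. Pool 160 cm wide, water 26 cm deep, 22 ± 1 °C; run over 5 days. Quadrant time, arm entries and platform latency recorded; one-way ANOVA with Newman–Keuls.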

Setting [3] is: Swiss albino, mouse, inhaled or intranasal, 0.5 mg/kg.

Values joined by “and” are separate entries in the source; they are usually repeats but may differ in a detail not shown here. Equal entries are not always repeated.

On to `O=C1O[C@H]([C@@H](O)CO)C(O)=C1O` [AA, ascorbic acid], for which the NO levels entry in the series on NO levels is given as “significant decrease in NO levels”. In series [1] (setting [3]), the AUC(0-t) (commonly the area under the concentration-time curve up to a stated or last time point) amounted to 1061 ± 0.654 ng·h/mL; the Cmax (usually the highest concentration seen after dosing) is 855.03 ± 0.654 ng/mL; the MRT last (in general, a mean duration of stay, worked out from the concentration-time curve) was 1.98 ± 0.121 h; the Tmax (as a rule, the time from dosing to the highest level) turned out to be 2.12 ± 0.871 h. Moreover, in series [2], the “spatial memory (probe test, fifth day)” value was “improved spatial memory”; the “number of entries in the arm” value is on record as 15 times; the “time to find the hidden acrylic platform” value is 38 s.
As to `CN1[C@@H]2C[C@@H](OC(=O)[C@H](CO)c3ccccc3)C[C@H]1[C@@H]1O[C@@H]12` [scopolamine, Scopolamine], the NO levels result in the series on NO levels is “significantly higher”. Also, in series [2], the “spatial memory (probe test, fifth day)” value is “significantly reduced their spatial memory”; the “number of entries in the arm” value is “about 12 times”; the “time to find the hidden acrylic platform” value is on record as 84 s.
Turning to Epigallocatechin-3-gallate [EGCG], the NO levels entry with NO levels is reported as “significant decrease in NO levels”. In series [1] (mice), the highest concentration (Cmax) came to 0.78607 ± 0.000784 ng/mL; the “MRT0–24” value is 1.4 ± 0.985 h and 1.412 ± 0.985 h; the Tmax came to 1.101 ± 2.871 h. In series [2], the “spatial memory (probe test, fifth day)” value is on record as “improved spatial memory”; the “number of entries in the arm” value amounted to 14 times; the “time to find the hidden acrylic platform” value was found to be 42 s.

(Values after article PMC11339821 (ACS Omega, 2024).)
